Assay [1] can be described thus: inhibitors of TNFa-induced NFkB p65 translocation, primary screen, imaging, HUVEC, MLSMR starter and 10KST1 sets (AID 438;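 active = inhibition above 20% together with a positive visual image hit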;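 note: compound added about 3h40 before a 20 min TNFalpha stimulation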;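 for inhibition: signal is the nuclear over cytoplasmic p65 intensity ratio per well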). As to conditions: HUVEC TNFa-induced p65 nuclear translocation; cell count: measured here: nuclei count (cytotoxicity indicator), at 2.08 µM; inhibition: at 2 µM, stronger effect = higher value, 0% TNFa-plus-vehicle, 100% no-TNFa wells.
Assay [2] in a line: reduction of polyQ htt aggregates in cells – imaging, exon1htt(103Q)mCFP cells, high-content imaging, primary screen (AID 483;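 active = visual image review flags a hit and inhibition of aggregation exceeds 20%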;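 note: compound exposure lasted 3 days before fixation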;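 for nuclei count: percent of the per-plate median nuclei count of sample wells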). To be noted: exon1htt(103Q)mCFP cell line, aggregate imaging, at 2 µM; inhibition of aggregation: stronger effect = higher value; nuclei count: measured here: cell count, toxicity.
Assay [3] in a line: endothelial E-selectin expression blockers – imaging, HUVEC, immunofluorescence, MLSMR starter and 10KST1 sets, primary screen (AID 487;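 active = visually confirmed hit in the image check and inhibition above 20%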;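 for inhibition: signal is fraction of cell area covered by stained E-selectin grains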;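 for nuclei count: 100% = median nuclei count of all wells on the same plate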). To be noted: HUVEC TNFalpha-induced E-selectin immunofluorescence imaging, at 2 µM; inhibition: stronger effect = higher value; nuclei count: measured here: cell number, toxicity.
The target in assay [4] is Voltage-gated potassium channel subunit beta-2 (Rattus norvegicus) (UniProt P62483). In words: inhibitors of rat Kvbeta2 reductase activity – biochemical, NADPH fluorescence, primary screen (AID 622;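 active = fluorescence slope higher than the sample average by over 3 SD, cut at about -0.22 in these data, passing the limit was not always enough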;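 note: slope of raw intensity against log time taken from 70 to 1610 s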). To be noted: recombinant KvBeta, 4-cyanobenzaldehyde reduction, at 10 µM, stronger effect = higher value.
The target is the same in assay [5]. The assay is described as follows: enhancers of rat Kvbeta2 NADPH turnover – biochemical, NADPH fluorescence, primary screen (AID 623).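 Note: fluorescence intensity change per second fitted from 20 to 320 s.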 To be noted: Recombinant KvBeta, NADPH fluorescence decrease slope, 10 min; at 10 µM; stronger effect = lower value.
The target of assay [6] is Muscarinic acetylcholine receptor M4 (Homo sapiens) (UniProt P08173). The assay is described as follows: M4-linked GIRK flux change, two-sided – cell-based, HEK293 M4/GIRK, thallium flux, BTC-AM, M4 allosteric agonist project, primary screen (AID 625;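 active = fluorescence slope after compound addition differing from the mean of all tested samples at 99.7% confidence, mostly higher but some lower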;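 note: thallium influx through GIRK channels coupled to M4 in HEK293 cells with BTC-AM dye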). To be noted: at 10 µM, actives lie on both sides. Put shortly:
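Assay system: HEK293 cells with M4 receptor and GIRK channels / Controls: carbachol and DMSO controls / Schedule: 1 h dye loading, 2 min kinetic read / Technique: kinetic fluorescence with BTC-AM dye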

Assay [7] is described as follows: blockers of RIG-like receptor reporter activation – cell-based, Sendai virus stimulus, luciferase, 10K MLSCN set, TLR/RLR signaling modifier project, primary screen (AID 602276;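 active = inhibition at or above 50% at 10 µM; inactive = inhibition below 50%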;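 note: firefly luciferase from ISG56 promoter only with Renilla not read in this screen; 0% = Sendai virus plus DMSO and 100% = medium plus DMSO without virus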). To be noted: HEK293 RL24 IRF3 luciferase reporter, at 10 µM, stronger effect = higher value.
Assay [8] can be described thus: TLR3 IRF3 reporter activation blockers – cell-based, poly I:C stimulus, luciferase, 10K MLSCN set, primary screen (AID 602277;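 active = inhibition of the reporter signal at or above 50%; inactive = inhibition below 50%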). As to conditions: HEK293-TLR3 RL24 IRF3 luciferase reporter, at 10 µM, stronger effect = higher value.

Calls of active or inactive are those of the source.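 Rule for the calls, unless noted: active = NADPH fluorescence slope more negative than the mean of all samples by about 3 SD, 99.7% confidence; inactive = the rest.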

Chain of Voltage-gated potassium channel subunit beta-2 (Rattus norvegicus) (P62483 whole entry, looked up): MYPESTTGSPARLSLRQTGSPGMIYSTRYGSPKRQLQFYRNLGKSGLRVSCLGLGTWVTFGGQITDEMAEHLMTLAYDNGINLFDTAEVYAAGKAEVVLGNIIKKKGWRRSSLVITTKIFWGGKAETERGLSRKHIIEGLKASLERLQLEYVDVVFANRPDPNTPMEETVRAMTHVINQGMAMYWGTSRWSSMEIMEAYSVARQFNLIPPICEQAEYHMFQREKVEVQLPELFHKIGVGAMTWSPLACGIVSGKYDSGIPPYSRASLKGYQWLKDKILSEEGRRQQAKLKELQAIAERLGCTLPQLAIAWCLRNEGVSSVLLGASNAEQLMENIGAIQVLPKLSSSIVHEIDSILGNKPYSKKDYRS
Chain of Muscarinic acetylcholine receptor M4 (Homo sapiens) (P08173 whole entry, looked up): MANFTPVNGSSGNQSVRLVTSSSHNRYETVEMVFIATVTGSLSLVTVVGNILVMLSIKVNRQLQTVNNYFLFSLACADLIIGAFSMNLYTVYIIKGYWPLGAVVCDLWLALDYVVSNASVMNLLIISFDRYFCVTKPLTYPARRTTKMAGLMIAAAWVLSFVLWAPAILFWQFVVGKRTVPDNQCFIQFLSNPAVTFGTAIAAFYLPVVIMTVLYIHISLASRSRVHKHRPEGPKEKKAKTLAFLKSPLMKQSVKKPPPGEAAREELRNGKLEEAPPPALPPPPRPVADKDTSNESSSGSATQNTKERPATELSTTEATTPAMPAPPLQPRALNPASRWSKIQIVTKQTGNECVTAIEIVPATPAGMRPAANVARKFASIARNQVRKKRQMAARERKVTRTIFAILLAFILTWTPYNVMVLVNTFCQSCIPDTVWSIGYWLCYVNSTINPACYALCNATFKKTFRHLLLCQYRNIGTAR

In the case of `O=C(CCn1c(=O)sc2ccccc21)Nc1cccnc1`, the cell count in assay [1] worked out at 572. Moreover, the inhibition in assay [1] is -7.6% (inactive); in assay [3], -11.2% (inactive); in assay [7], 8.62% (inactive); in assay [8], 10.8% (inactive). The inhibition of aggregation in assay [2] is 20.2% (inactive). Moreover, the nuclei count in assay [2] was determined as 81.9%; in assay [3], 110%. The fluorescence slope was -0.443 (inactive) in assay [4] and 0.00603 (inactive) in assay [6]. For the same molecule, the NADPH fluorescence slope in assay [5] is 0.000131 (inactive).
`COc1ccc2c(c1)c1c(n2C(C)=O)C(OC(C)=O)=NCC1`: in assay [1], the cell count was determined as 904. Moreover, the inhibition is -1.4% (inactive) in assay [1], -98.4% (inactive) in assay [3], 13.2% (inactive) in assay [7] and -6.44% (inactive) in assay [8]. Further, the inhibition of aggregation in assay [2] was -12.8% (inactive). The nuclei count in assay [2] came to 101%; in assay [3], 128%. The fluorescence slope in assay [4] was -0.166 (active); in assay [6] it was 0.00438 (inactive). Moreover, in assay [5], the NADPH fluorescence slope was -2.6e-05 (inactive).
For the molecule `Cc1nc2ccccc2c(=O)n1NC(=O)c1ccc(F)cc1Cl`, in assay [1], the cell count came out at 302. The inhibition in assay [1] was 5% (inactive); in assay [3], 21.5% (inactive); in assay [7], 10.8% (inactive); in assay [8], 8.86% (inactive). Besides, the inhibition of aggregation in assay [2] was 9.2% (inactive). Besides, the nuclei count in assay [2] came out at 87.5%; in assay [3] it was 70.3%. For the same molecule, the results for the fluorescence slope in assay [4] and in assay [6] were -0.483 (inactive) and 0.00433 (inactive), respectively. Besides, the NADPH fluorescence slope in assay [5] was -2.3e-05 (inactive).
For `CC(C)(C)n1nc2c(c1NC(=O)COc1ccc(Cl)cc1)CSC2`, the cell count in assay [1] was found to be 643. Besides, the inhibition in assay [1] was 3.8% (inactive); in assay [3], 30.9% (inactive); in assay [7], 18% (inactive); in assay [8], 25.3% (inactive). Besides, in assay [2], the inhibition of aggregation was 13.9% (inactive). In addition, the nuclei count in assay [2] is 93.1%; in assay [3], 95.3%. In addition, the fluorescence slope in assay [4] is -0.467 (inactive); in assay [6], 0.00791 (inactive). Further, in assay [5], the NADPH fluorescence slope was -3.3e-06 (inactive).
As to `CC(=O)Nc1ccc(Cl)c(C(N)=O)c1`, in assay [1], the cell count is 445. Also, the inhibition in assay [1] was -0.6% (inactive); in assay [3], -97.8% (inactive); in assay [7], 19.4% (inactive); in assay [8], 23.4% (inactive). For the same molecule, the inhibition of aggregation in assay [2] is -12.1% (inactive). The nuclei count came out at 94.4% in assay [2] and 113% in assay [3]. In addition, the fluorescence slope in assay [4] is -0.581 (inactive); in assay [6], 0.00404 (inactive). In addition, the NADPH fluorescence slope in assay [5] was -7.9e-05 (inactive).
On to `Cc1nc2sc3c(c2c(=O)o1)CCC3`, for which the cell count in assay [1] is 619. Further, the inhibition in assay [1] was 2.1% (inactive); in assay [3] it was 0.3% (inactive); in assay [7], 16.2% (inactive); in assay [8], 22.8% (inactive). The inhibition of aggregation in assay [2] was -0.2% (inactive). Also, the nuclei count in assay [2] came out at 108%; in assay [3], 93.8%. The fluorescence slope in assay [4] was -0.511 (inactive); in assay [6] it was 0.00356 (inactive). The NADPH fluorescence slope in assay [5] was -0.000121 (inactive).
Consider `Cc1ccccc1C(=O)NC1CCN(CC(=O)Nc2nccs2)CC1`, for which, in assay [1], the cell count was 608. Also, the inhibition was -39.8% (inactive) in assay [1], -37.1% (inactive) in assay [3], 9.51% (inactive) in assay [7] and 14.2% (inactive) in assay [8]. Further, the inhibition of aggregation in assay [2] is 8.2% (inactive). In addition, the nuclei count in assay [2] turned out to be 111%; in assay [3], 109%. Also, the fluorescence slope is -0.476 (inactive) in assay [4] and 0.00698 (inactive) in assay [6]. In addition, the NADPH fluorescence slope in assay [5] was 7.7e-05 (inactive).
As for `CCOC(=O)c1nn(-c2sc(C(=O)OC)c(C)c2C(=O)OC)cc1O`, the cell count in assay [1] is 449. Moreover, the inhibition in assay [1] was -6.2% (inactive); in assay [3], 0.1% (inactive); in assay [7], 20.5% (inactive); in assay [8], 24.1% (inactive). Besides, in assay [2], the inhibition of aggregation was 1% (inactive). The figures for the nuclei count in assay [2] and in assay [3] were 94.5% and 108%, respectively. Besides, the fluorescence slope in assay [4] was -0.518 (inactive); in assay [6] it was 0.00503 (inactive). Besides, the NADPH fluorescence slope in assay [5] was -3.7e-05 (inactive).
As for `CC1(C)CC(=O)C(C=NCCc2ccc(S(N)(=O)=O)cc2)=C(O)C1`, the cell count in assay [1] stood at 601. The inhibition in assay [1] was -6.1% (inactive); in assay [3], -11.3% (inactive); in assay [7], 13.2% (inactive); in assay [8] it was 20.3% (inactive). Also, in assay [2], the inhibition of aggregation is -14.5% (inactive). For the same molecule, the nuclei count in assay [2] turned out to be 114%; in assay [3], 102%. The results for the fluorescence slope in assay [4] and in assay [6] were -0.426 (inactive) and 0.00589 (inactive), respectively. In assay [5], the NADPH fluorescence slope was -8.3e-05 (inactive).
With `COC(=O)c1oc2ccc(Br)cc2c1NC(=O)CN1CCN(C)CC1`, in assay [1], the cell count amounted to 240. Also, the inhibition in assay [1] is 6% (inactive); in assay [3], 30.2% (inactive); in assay [7], 1.64% (inactive); in assay [8] it was 6.76% (inactive). For the same molecule, the inhibition of aggregation in assay [2] was -3.2% (inactive). In addition, the values for the nuclei count in assay [2] and in assay [3] were 94.6% and 85.6%, respectively. Besides, the fluorescence slope in assay [4] was -0.589 (inactive); in assay [6], 0.00465 (inactive). In assay [5], the NADPH fluorescence slope is 1.6e-05 (inactive).
As for `CCc1ccc2oc(-c3cc(N)ccc3Cl)nc2c1`, the cell count in assay [1] is 563. For the same molecule, the inhibition in assay [1] is -33.7% (inactive); in assay [3] it was -53.6% (inactive); in assay [7], -31.8% (inactive); in assay [8], -60.1% (inactive). For the same molecule, the inhibition of aggregation in assay [2] is 3% (inactive). Moreover, the nuclei count in assay [2] was 98.1%; in assay [3], 110%. The fluorescence slope was -0.298 (inactive) in assay [4] and 0.006 (inactive) in assay [6]. Besides, in assay [5], the NADPH fluorescence slope was 8.8e-06 (inactive).
Regarding `COc1cccc(-n2c(C)nc3c(cnn3-c3ccc(Cl)cc3)c2=O)c1`, the cell count in assay [1] worked out at 238. Besides, the inhibition in assay [1] is -6.4% (inactive); in assay [3], -14.1% (inactive); in assay [7] it was -4.02% (inactive); in assay [8] it was 4.48% (inactive). In addition, the inhibition of aggregation in assay [2] was -13.4% (inactive). In addition, the nuclei count came out at 94.3% in assay [2] and 114% in assay [3]. In addition, the fluorescence slope in assay [4] was -0.553 (inactive); in assay [6], 0.00702 (inactive). Moreover, in assay [5], the NADPH fluorescence slope was 7.6e-06 (inactive).
For the molecule `Cc1cc(C)nc(SCc2nnc(SCc3ccccc3Cl)o2)n1`, the cell count in assay [1] was determined as 428. The inhibition is -8.3% (inactive) in assay [1], -33.4% (inactive) in assay [3], 6.47% (inactive) in assay [7] and 0.418% (inactive) in assay [8]. Further, in assay [2], the inhibition of aggregation was 16.9% (inactive). For the same molecule, the nuclei count stood at 110% in assay [2] and 98.3% in assay [3]. The fluorescence slope is -0.468 (inactive) in assay [4] and 0.00428 (inactive) in assay [6]. Moreover, in assay [5], the NADPH fluorescence slope was -0.000278 (inactive).
For `COC(=O)c1cc(NC(=O)C2COc3ccccc3O2)cc(C(=O)OC)c1` (centres undefined), the cell count in assay [1] stood at 462. For the same molecule, the inhibition in assay [1] was 6.8% (inactive); in assay [3], -15.6% (inactive); in assay [7] it was 11.6% (inactive); in assay [8], -7.02% (inactive). For the same molecule, the inhibition of aggregation in assay [2] was 16.1% (inactive). Further, the nuclei count in assay [2] was found to be 101%; in assay [3], 107%. In addition, the fluorescence slope in assay [4] was -0.517 (inactive); in assay [6] it was 0.00524 (inactive). For the same molecule, in assay [5], the NADPH fluorescence slope is -3e-05 (inactive).

For the origin of these results see PubChem BioAssay.
